Legend:
[1] = Selectivity index, ratio of CC50 for human mock-infected MT4 cells to EC50 for HIV1 3B harboring reverse transcriptase K103N mutant infected in human MT4 cells; assay type: toxicity, cell-based; details: MT4 cells (mock-infected for CC50, HIV-1 infected for EC50)
How it was run: (§1)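 Selectivity index is CC50/EC50. CC50 is the concentration that reduces OD540 of mock-infected MT-4 cells by 50% in the 5-day MTT assay. EC50 is the 50% protection from virus-induced cytopathicity, measured in parallel on infected wells.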

[2] = test system: Human immunodeficiency virus 1; assay: Antiviral activity against wild type HIV1 3B harboring reverse transcriptase infected in human MT4 cells assessed as protection against virus induced cytotoxicity after 5 days by MTT assay; assay type: functional, cell-based; details: Human immunodeficiency virus 1, 3B, MT4, 120 h
How it was run: (§2)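 MTT cytopathicity assay in MT-4 cells (6 × 10^5 cells/mL). Compounds serially diluted 5-fold in triplicate wells, run in parallel on infected and mock-infected cells. Virus added at 100−300 CCID50 per well. Viability read spectrophotometrically at 540 and 690 nm after 5 days, using the median OD of three wells.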

[3] = Antiviral activity against HIV2 ROD harboring reverse transcriptase infected in human MT4 cells assessed as protection against virus induced cytotoxicity after 5 days by MTT assay; assay type: functional, cell-based, Human immunodeficiency virus type 2 (ISOLATE ROD); details: Human immunodeficiency virus 2, MT4, 120 h
How it was run: as §2, with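 “wells. EC50 is the concentration giving 50% protection from viral cytopathogenicity.” for “wells.”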

[4] = Cytotoxicity against human mock-infected MT4 cells assessed as reduction in cell viability after 5 days by MTT assay; assay type: toxicity, cell-based
How it was run: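 Mock-infected MT-4 cells (6 × 10^5 cells/mL at seeding) with serial 5-fold compound dilutions in triplicate wells. Viability read by MTT after 5 days, absorbance at 540 and 690 nm, median OD of three wells. CC50 is the concentration reducing OD540 of mock-infected cells by 50%.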

[5] = Selectivity index, ratio of CC50 for human mock-infected MT4 cells to EC50 for HIV1 RES056 harboring reverse transcriptase K103N/Y181C double mutant infected in human MT4 cells; assay type: toxicity, cell-based; details: MT4 cells (mock-infected for CC50, HIV-1 infected for EC50); how it was run: as §1
[6] = test system: Human immunodeficiency virus 1; assay: Antiviral activity against HIV1 3B harboring reverse transcriptase L100I mutant infected in human MT4 cells assessed as protection against virus induced cytotoxicity after 5 days by MTT assay; assay type: functional, cell-based; details: Human immunodeficiency virus 1, 3B, MT4, 120 h
How it was run: as §2, with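 “wells. EC50 is the concentration giving 50% protection from viral cytopathogenicity.” for “wells.”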

[7] = test system: Human immunodeficiency virus 1; assay: Antiviral activity against HIV1 3B harboring reverse transcriptase K103N mutant infected in human MT4 cells assessed as protection against virus induced cytotoxicity after 5 days by MTT assay; assay type: functional, cell-based; details: Human immunodeficiency virus 1, 3B, MT4, 120 h
How it was run: as §2, with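 “wells. EC50 is the concentration giving 50% protection from viral cytopathogenicity.” for “wells.”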

[8] = test system: Human immunodeficiency virus 1; assay: Antiviral activity against HIV1 3B harboring reverse transcriptase Y181C mutant infected in human MT4 cells assessed as protection against virus induced cytotoxicity after 5 days by MTT assay; assay type: functional, cell-based; details: Human immunodeficiency virus 1, 3B, MT4, 120 h; how it was run: as §2
[9] = test system: Human immunodeficiency virus 1; assay: Antiviral activity against HIV1 3B harboring reverse transcriptase Y188L mutant infected in human MT4 cells assessed as protection against virus induced cytotoxicity after 5 days by MTT assay; assay type: functional, cell-based; details: Human immunodeficiency virus 1, 3B, MT4, 120 h
How it was run: as §2, with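 “wells. EC50 is the concentration giving 50% protection from viral cytopathogenicity.” for “wells.”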

[10] = test system: Human immunodeficiency virus 1; assay: Antiviral activity against HIV1 3B harboring reverse transcriptase E138K mutant infected in human MT4 cells assessed as protection against virus induced cytotoxicity after 5 days by MTT assay; assay type: functional, cell-based; details: Human immunodeficiency virus 1, 3B, MT4, 120 h
How it was run: as §2, with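 “wells. EC50 is the concentration giving 50% protection from viral cytopathogenicity.” for “wells.”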

[11] = test system: Human immunodeficiency virus 1; assay: Antiviral activity against HIV1 3B harboring reverse transcriptase F227L/V106A double mutant infected in human MT4 cells assessed as protection against virus induced cytotoxicity after 5 days by MTT assay; assay type: functional, cell-based; details: Human immunodeficiency virus 1, 3B, MT4, 120 h
How it was run: as §2, with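 “wells. EC50 is the concentration giving 50% protection from viral cytopathogenicity.” for “wells.”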

[12] = Selectivity index, ratio of CC50 for human mock-infected MT4 cells to EC50 for HIV1 3B harboring reverse transcriptase L100I mutant infected in human MT4 cells; assay type: toxicity, cell-based; details: MT4 cells (mock-infected for CC50, HIV-1 infected for EC50); how it was run: as §1
[13] = Selectivity index, ratio of CC50 for human mock-infected MT4 cells to EC50 for HIV1 3B harboring reverse transcriptase Y181C mutant infected in human MT4 cells; assay type: toxicity, cell-based; details: MT4 cells (mock-infected for CC50, HIV-1 infected for EC50); how it was run: as §1
[14] = Selectivity index, ratio of CC50 for human mock-infected MT4 cells to EC50 for HIV1 3B harboring reverse transcriptase Y188L mutant infected in human MT4 cells; assay type: toxicity, cell-based; details: MT4 cells (mock-infected for CC50, HIV-1 infected for EC50); how it was run: as §1
[15] = Selectivity index, ratio of CC50 for human mock-infected MT4 cells to EC50 for HIV1 3B harboring reverse transcriptase E138K mutant infected in human MT4 cells; assay type: toxicity, cell-based; details: MT4 cells (mock-infected for CC50, HIV-1 infected for EC50); how it was run: as §1
[16] = Selectivity index, ratio of CC50 for human mock-infected MT4 cells to EC50 for HIV1 3B harboring reverse transcriptase F227L/V106A double mutant infected in human MT4 cells; assay type: toxicity, cell-based; details: MT4 cells (mock-infected for CC50, HIV-1 infected for EC50); how it was run: as §1
[17] = Selectivity index, ratio of CC50 for human mock-infected MT4 cells to EC50 for wild type HIV1 3B harboring reverse transcriptase infected in human MT4 cells; assay type: toxicity, cell-based; details: MT4 cells (mock-infected for CC50, HIV-1 infected for EC50); how it was run: as §1
[18] = test system: Human immunodeficiency virus 1; assay: Antiviral activity against HIV1 RES056 harboring reverse transcriptase K103N/Y181C double mutant infected in human MT4 cells assessed as protection against virus induced cytotoxicity after 5 days by MTT assay; assay type: functional, cell-based; details: Human immunodeficiency virus 1, RES056, MT4, 120 h; how it was run: as §2
[19] = Inhibition of recombinant wild type HIV1 reverse transcriptase using DIG-dUTP/biotin-dUTP/dTTP assessed as suppression of biotin-dUTP incorporation after 1 hr by ELISA; parameters: species or system Human immunodeficiency virus 1
How it was run: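 Recombinant WT HIV-1 RT in a Roche colorimetric kit: template plus DIG-dUTP, biotin-dUTP and dTTP, ±inhibitor, 1 h at 37 °C. Product captured on streptavidin plate 1 h at 37 °C, anti-DIG-POD 1 h at 37 °C, ABTS developed at 25 °C, read at OD405. IC50 is the concentration inhibiting biotin-dUTP incorporation by 50%.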

SMILES	selectivity ratio [1]	EC50 [2] [nM]	EC50 [3] [µM]	CC50 at 120 h [4] [µM]	selectivity ratio [5]	EC50 [6] [nM]	EC50 [7] [nM]	EC50 [8] [nM]	EC50 [9] [nM]	EC50 [10] [nM]	EC50 [11] [nM]	selectivity ratio [12]	selectivity ratio [13]	selectivity ratio [14]	selectivity ratio [15]	selectivity ratio [16]	selectivity ratio [17]	EC50 [18] [nM]	IC50 [19] [nM]
Cc1cc(C)c(Oc2nc(NC3CCN(Cc4ccc(S(N)(=O)=O)cc4)CC3)nc3ccsc23)c(C)c1	3	3550	> 16.5	16.5	< 1	4520	4940	4840	8470	5500	4550	4	3	2	3	4			
Cc1cc(C)c(Oc2nc(NC3CCN(Cc4cccc(C(N)=O)c4)CC3)nc3ccsc23)c(C)c1	81	14.4	> 7.64	7.64	1	399	93.8	183	234	51	852	19	41	32	149	9	531		
Cc1cc(C#N)cc(C)c1Oc1nc(NC2CCN(Cc3ccccc3F)CC2)nc2ccsc12		8.23	> 189	189	8												23000	24200	
Cc1cc(C#N)cc(C)c1Oc1nc(NC2CCN(Cc3ccccc3C#N)CC2)nc2ccsc12		5.71	> 5.78	5.79	7												1010	810	
COC(=O)c1ccc(CN2CCC(Nc3nc(Oc4c(C)cc(C#N)cc4C)c4sccc4n3)CC2)cc1		3.25	> 41.4	41.4	59												12700	700	
Cc1cc(C#N)cc(C)c1Oc1nc(Nc2ccc(C#N)cc2)nc(N)c1Br [ETRAVIRINE]				> 4.59		5.4	2.4		20.5	14.4	29.4								11
Cc1cc(C)c(Oc2nc(NC3CCN(Cc4ccc(C(N)=O)cc4)CC3)nc3ccsc23)c(C)c1	671	6.5	> 5.81	5.81	18	96.1	8.7	42.7	42.6	21.9	107	60	135	136	265	54	896		
Nc1ccn([C@@H]2CS[C@H](CO)O2)c(=O)n1 [LAMIVUDINE]			8.79	> 87.2													> 39		
Cc1cc(C#N)cc(C)c1Oc1nc(NC2CCN(Cc3ccc(F)cc3F)CC2)nc2ccsc12		22	> 4.08	4.08	< 1												185		

— ChEMBL document CHEMBL3853327 (J Med Chem, 2016)
